Experiments:
[1] = target: Integrin alpha-IIb/beta-3 (Homo sapiens, UniProt P05106+P08514); test: Inhibition of integrin alpha-2b-beta-3 receptor by ELISA; assay type: protein-complex assay
Method in brief: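 Solid-phase ELISA. Wells coated with fibrinogen (10 µg/mL) and blocked with 3% BSA in PBS/0.1% Tween 20 for 1 h at RT. Soluble αIIbβ3 (5 µg/mL) was incubated with serially diluted inhibitor in Tris pH 7.6, 150 mM NaCl, 1 mM MnCl2/MgCl2/CaCl2, 1 mg/mL BSA for 1 h at RT. Detection used anti-CD41b then anti-mouse-HRP, TMB, A450. IC50 was taken as the curve turning point.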

Integrin alpha-V/beta-3 = Integrin alpha-V/beta-3 (Homo sapiens, UniProt P05106+P06756); test: Inhibition of integrin alpha-V-beta-3 receptor by ELISA; assay type: protein-complex assay
Chain of Integrin alpha-V/beta-3 (P05106 27-788 limits assumed): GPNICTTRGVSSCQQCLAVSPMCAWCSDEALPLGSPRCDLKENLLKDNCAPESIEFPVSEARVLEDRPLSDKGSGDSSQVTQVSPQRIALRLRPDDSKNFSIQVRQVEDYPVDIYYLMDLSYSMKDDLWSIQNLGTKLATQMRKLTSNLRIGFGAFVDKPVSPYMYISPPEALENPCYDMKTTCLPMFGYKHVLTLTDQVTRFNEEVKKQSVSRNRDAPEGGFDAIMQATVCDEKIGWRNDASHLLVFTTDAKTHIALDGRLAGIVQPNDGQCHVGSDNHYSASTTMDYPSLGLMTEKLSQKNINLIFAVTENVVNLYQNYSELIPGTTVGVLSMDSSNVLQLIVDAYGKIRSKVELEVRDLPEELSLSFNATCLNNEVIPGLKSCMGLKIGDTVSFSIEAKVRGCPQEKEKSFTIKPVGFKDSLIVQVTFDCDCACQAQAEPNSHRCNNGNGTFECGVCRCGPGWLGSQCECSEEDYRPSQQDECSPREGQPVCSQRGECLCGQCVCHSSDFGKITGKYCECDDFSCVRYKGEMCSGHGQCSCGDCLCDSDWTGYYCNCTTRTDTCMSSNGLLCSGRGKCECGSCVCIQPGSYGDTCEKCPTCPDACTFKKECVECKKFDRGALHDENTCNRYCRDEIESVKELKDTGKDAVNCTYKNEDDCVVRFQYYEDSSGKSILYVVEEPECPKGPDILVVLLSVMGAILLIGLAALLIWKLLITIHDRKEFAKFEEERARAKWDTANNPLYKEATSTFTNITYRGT
Chain of Integrin alpha-V/beta-3 (P06756 31-889 limits assumed): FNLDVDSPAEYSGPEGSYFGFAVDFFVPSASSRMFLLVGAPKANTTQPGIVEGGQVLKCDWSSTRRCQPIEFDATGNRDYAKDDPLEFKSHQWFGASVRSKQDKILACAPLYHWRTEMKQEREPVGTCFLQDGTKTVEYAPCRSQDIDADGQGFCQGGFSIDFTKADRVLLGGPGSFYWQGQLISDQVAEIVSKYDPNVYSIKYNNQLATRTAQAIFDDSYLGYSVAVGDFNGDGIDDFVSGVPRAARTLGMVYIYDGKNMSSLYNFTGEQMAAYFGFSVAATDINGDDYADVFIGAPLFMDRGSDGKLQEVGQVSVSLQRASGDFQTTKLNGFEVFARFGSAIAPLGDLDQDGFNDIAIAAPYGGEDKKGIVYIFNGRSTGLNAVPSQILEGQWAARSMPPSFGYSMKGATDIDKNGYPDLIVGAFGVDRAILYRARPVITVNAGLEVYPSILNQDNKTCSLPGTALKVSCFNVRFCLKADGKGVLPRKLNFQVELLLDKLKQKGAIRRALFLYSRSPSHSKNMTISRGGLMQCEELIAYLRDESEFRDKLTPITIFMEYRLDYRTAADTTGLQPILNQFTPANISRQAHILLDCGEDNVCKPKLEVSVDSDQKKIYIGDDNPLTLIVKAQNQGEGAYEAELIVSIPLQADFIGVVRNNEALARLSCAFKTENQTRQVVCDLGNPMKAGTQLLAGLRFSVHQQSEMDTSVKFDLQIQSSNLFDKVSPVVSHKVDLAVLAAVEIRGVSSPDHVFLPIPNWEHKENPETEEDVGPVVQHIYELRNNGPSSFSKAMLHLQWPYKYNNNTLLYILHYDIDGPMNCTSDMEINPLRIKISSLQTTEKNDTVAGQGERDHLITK
Chain of Integrin alpha-V/beta-3 (P06756 891-1048 limits assumed): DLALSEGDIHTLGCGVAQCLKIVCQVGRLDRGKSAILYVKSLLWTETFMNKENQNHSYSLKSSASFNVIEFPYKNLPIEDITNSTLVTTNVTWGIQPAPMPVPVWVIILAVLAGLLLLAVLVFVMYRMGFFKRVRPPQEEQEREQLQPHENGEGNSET
Method in brief: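 Vitronectin-coated wells (1 µg/mL) were blocked with 3% BSA/PBS-Tween. Soluble αvβ3 (1 µg/mL) was incubated with serially diluted inhibitor for 1 h at RT in Tris/NaCl/MnCl2/BSA buffer. Binding was read with anti-αvβ3 plus anti-mouse-HRP, then TMB, absorbance 450 nm. IC50 was taken at the turning point of the inhibition curve.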

Integrin alpha-V/beta-5 = Integrin alpha-V/beta-5 (Homo sapiens, UniProt P06756+P18084); test: Inhibition of integrin alpha-V-beta-5 receptor by ELISA; assay type: protein-complex assay
Method in brief: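 ELISA on vitronectin coating (5 µg/mL). Soluble αvβ5 (1.5 µg/mL) was incubated with serially diluted inhibitor for 1 h at RT in Tris pH 7.6, NaCl, 1 mM each MnCl2/MgCl2/CaCl2, BSA, 0.05% Tween 20. Detection used anti-αvβ5 and anti-mouse-HRP, TMB, A450. IC50 was the inflection point.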

Integrin alpha-5/beta-1 [2] = target: T1, Integrin alpha-5/beta-1 (Homo sapiens, UniProt P05556+P08648); test: Inhibition of integrin alpha-5-beta-1 receptor by ELISA; assay type: protein-complex assay
T1 sequence (P05556 21-798 limits assumed): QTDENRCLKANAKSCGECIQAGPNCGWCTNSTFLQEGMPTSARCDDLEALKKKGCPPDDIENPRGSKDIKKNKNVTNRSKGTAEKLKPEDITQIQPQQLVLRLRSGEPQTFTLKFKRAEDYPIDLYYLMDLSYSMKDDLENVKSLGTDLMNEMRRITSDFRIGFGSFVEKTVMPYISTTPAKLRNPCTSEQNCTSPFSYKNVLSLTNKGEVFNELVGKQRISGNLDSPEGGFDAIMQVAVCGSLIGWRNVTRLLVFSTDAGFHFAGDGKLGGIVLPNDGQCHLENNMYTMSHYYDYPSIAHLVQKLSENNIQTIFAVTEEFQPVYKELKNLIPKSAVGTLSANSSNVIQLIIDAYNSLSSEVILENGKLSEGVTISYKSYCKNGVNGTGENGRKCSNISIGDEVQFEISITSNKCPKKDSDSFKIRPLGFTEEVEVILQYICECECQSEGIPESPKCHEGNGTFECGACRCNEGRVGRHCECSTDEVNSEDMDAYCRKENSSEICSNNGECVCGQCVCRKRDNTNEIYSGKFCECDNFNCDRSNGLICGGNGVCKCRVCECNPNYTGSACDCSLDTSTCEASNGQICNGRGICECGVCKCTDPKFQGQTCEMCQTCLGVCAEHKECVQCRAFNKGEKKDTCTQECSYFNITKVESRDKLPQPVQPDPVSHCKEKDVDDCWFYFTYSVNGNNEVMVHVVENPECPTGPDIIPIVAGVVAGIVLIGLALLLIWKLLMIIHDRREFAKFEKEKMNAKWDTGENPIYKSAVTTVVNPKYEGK
T1 sequence (P08648 42-894 limits assumed): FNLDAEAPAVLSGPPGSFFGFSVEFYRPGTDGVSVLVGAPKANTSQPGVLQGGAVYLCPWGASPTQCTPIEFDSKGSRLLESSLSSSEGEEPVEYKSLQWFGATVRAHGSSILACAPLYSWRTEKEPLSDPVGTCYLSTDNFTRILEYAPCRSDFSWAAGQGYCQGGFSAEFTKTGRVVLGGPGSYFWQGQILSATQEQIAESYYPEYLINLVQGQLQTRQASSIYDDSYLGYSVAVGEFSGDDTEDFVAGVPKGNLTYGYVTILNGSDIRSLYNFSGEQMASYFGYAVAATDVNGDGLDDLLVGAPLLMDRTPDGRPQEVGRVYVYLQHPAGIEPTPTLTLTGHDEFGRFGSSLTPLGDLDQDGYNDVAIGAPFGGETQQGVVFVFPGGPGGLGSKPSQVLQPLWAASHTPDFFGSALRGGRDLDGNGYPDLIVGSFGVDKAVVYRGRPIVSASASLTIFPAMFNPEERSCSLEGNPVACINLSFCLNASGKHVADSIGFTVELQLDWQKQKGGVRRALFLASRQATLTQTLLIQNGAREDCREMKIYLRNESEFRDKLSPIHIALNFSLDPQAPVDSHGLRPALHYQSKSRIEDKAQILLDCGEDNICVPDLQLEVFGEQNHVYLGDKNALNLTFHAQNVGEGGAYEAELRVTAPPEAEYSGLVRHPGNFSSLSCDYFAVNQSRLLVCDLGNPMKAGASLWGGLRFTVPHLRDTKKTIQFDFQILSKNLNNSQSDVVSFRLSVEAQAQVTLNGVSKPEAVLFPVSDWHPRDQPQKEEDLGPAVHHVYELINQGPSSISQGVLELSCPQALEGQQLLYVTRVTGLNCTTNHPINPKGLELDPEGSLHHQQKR
T1 sequence (P08648 895-1049 limits assumed): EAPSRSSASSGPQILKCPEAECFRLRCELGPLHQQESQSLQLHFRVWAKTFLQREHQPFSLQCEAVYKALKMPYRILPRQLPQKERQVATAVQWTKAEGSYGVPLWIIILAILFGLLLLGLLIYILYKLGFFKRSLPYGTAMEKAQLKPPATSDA
Method in brief: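 Wells coated overnight at 4°C with fibronectin (0.25 µg/mL) at pH 9.6, then blocked with 3% BSA. Bound integrin was detected with anti-human-Fc-HRP, TMB, A450. IC50 was taken from the curve turning point.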

[3] = Inhibition of integrin alpha-3b-beta-1 receptor by ELISA; set-up: species or system Homo sapiens
Method in brief: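 Solid-phase ELISA. Wells coated with laminin (5 µg/mL) and blocked with 3% BSA/PBS-Tween. Soluble α3β1 (2 µg/mL) was incubated with serially diluted inhibitor in Tris pH 7.6, NaCl, 1 mM MnCl2, BSA, 0.05% Tween 20 for 1 h at RT. Detection used polyclonal anti-α3β1 then anti-rabbit-HRP, TMB/H2SO4, absorbance 450 nm. IC50 was taken as the inflection point.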

[4] = Stability in human microsome at 1 uM after 1 hr; assay type: ADME; conditions: microsomes, read-out: Stability
Method in brief: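 Compound at 1 µM was incubated with human microsomes for 1 h, and the percentage remaining was recorded.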

Homo sapiens [5] = organism: Homo sapiens; test: Selectivity for integrin alpha-5-beta-1 over alpha2bbeta3 receptor
Homo sapiens [6] = organism: Homo sapiens; test: Selectivity for integrin alpha5beta1 over alpha-3-beta-1 receptor
Homo sapiens [7] = organism: Homo sapiens; test: Selectivity for integrin alpha-5-beta-1 over alphaVbeta5 receptor
Homo sapiens [8] = organism: Homo sapiens; test: Selectivity for integrin alpha5beta1 over alphaVbeta3 receptor
Integrin alpha-5/beta-1 [9] = target: T1, Integrin alpha-5/beta-1; test: Inhibition of integrin alpha-5-beta-1 receptor expressed in HEK293 cells; assay type: cell-based
Method in brief: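 HEK293 cells with endogenous α5β1 were tested for adhesion to fibronectin. IC50 was determined.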

Chain of Integrin alpha-IIb/beta-3 (P05106 27-788 limits assumed): as the sequence (P05106 27-788 limits assumed) above
Chain of Integrin alpha-IIb/beta-3 (P08514 32-887 limits assumed): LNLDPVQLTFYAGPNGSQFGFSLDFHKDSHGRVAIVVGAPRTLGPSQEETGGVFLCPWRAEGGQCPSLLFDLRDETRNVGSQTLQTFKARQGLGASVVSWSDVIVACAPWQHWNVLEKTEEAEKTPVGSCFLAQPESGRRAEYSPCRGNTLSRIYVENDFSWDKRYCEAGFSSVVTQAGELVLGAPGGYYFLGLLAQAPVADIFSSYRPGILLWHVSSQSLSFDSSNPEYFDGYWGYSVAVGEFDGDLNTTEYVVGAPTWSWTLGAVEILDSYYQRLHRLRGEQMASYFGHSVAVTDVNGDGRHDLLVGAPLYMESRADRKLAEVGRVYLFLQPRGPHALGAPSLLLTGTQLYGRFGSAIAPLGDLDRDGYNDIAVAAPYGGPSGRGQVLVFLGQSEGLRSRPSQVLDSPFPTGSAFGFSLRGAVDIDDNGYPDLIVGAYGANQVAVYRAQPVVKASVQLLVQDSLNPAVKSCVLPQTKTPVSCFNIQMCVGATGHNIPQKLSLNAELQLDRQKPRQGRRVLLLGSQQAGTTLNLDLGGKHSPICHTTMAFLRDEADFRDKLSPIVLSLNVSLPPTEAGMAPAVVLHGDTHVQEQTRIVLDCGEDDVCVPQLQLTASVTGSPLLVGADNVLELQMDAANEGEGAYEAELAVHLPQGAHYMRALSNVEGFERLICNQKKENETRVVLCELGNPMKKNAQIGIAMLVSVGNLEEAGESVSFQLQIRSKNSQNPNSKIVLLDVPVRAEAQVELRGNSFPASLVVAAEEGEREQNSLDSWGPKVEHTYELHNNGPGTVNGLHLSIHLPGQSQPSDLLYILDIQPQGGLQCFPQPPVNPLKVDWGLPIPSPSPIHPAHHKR
Chain of Integrin alpha-IIb/beta-3 (P08514 891-1039 limits assumed): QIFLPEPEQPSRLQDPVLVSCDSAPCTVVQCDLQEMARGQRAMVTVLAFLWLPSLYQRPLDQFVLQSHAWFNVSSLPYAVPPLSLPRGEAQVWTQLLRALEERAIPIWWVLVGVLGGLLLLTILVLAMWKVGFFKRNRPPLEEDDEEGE

Row | SMILES | IC50 [1] | IC50 (Integrin alpha-V/beta-3) | IC50 (Integrin alpha-V/beta-5) | IC50 (Integrin alpha-5/beta-1 [2]) | IC50 [3] | other results
1 | CC(C)(C)CC(=O)N1C[C@H](OCC(=O)NC[C@H](NC(=O)C2(C)CCCCC2)C(=O)O)C[C@H]1CNc1ccccn1 | > 50000 nM | 1600 nM | 2300 nM | 1.4 nM |  | 
2 | COC(=O)N1C[C@H](OCC(=O)NC[C@H](NS(=O)(=O)c2c(C)cc(C)cc2C)C(=O)O)C[C@H]1CNc1ccccn1 |  | 9 nM |  | 15 nM |  | 
3 | COc1ccnc(NC[C@@H]2C[C@@H](OCC(=O)NC[C@H](NC(=O)C3(C)CCCCC3)C(=O)O)CN2C(=O)CC(C)(C)C)c1 | > 50000 nM | 980 nM | 4300 nM | 0.55 nM | 50000 nM | 
4 | COc1ccnc(NC[C@@H]2C[C@@H](OCC(=O)NC[C@H](NS(=O)(=O)c3c(C)cc(C)cc3C)C(=O)O)CN2C(=O)OCc2ccccc2)c1 | 7.7 nM | 2.4 nM | 19 nM | 1.1 nM |  | 
5 | COc1ccnc(NC[C@@H]2C[C@@H](OCC(=O)NC[C@H](NS(=O)(=O)c3c(C)cc(C)cc3C)C(=O)O)CN2C(=O)CC(C)(C)C)c1 | 11000 nM | 4 nM | 29 nM | 0.9 nM |  | 
6 | Cc1cc(C)c(S(=O)(=O)N[C@@H](CNC(=O)CO[C@H]2CN[C@H](CNc3ccccn3)C2)C(=O)O)c(C)c1 |  |  |  | 286 nM |  | 
7 | COc1ccnc(NC[C@@H]2C[C@@H](OCC(=O)NC[C@H](NC(=O)c3c(C)cc(C)cc3C)C(=O)O)CN2C(=O)CC(C)(C)C)c1 | > 50000 nM | 3300 nM | 6800 nM | 0.55 nM | 13000 nM | IC50 (Integrin alpha-5/beta-1 [9]): 50 nM
8 | Cc1cc(C)c(S(=O)(=O)N[C@@H](CNC(=O)CO[C@@H]2C[C@@H](CNc3ccccn3)N(CCCc3ccccc3)C2)C(=O)O)c(C)c1 |  |  |  | 670 nM |  | 
9 | Cc1cc(C)c(C(=O)N[C@@H](CNC(=O)CO[C@@H]2C[C@@H](CNc3ccccn3)N(C(=O)CC(C)(C)C)C2)C(=O)O)c(C)c1 | > 50000 nM | 16000 nM | > 50000 nM | 1.6 nM |  | 
10 | Cc1cc(C)c(S(=O)(=O)N[C@@H](CNC(=O)CO[C@@H]2C[C@@H](CNc3ccccn3)N(C(=O)CC(C)(C)C)C2)C(=O)O)c(C)c1 | 8000 nM | 36 nM | 245 nM | 6 nM |  | remaining at 1 h, 1 µM [4]: 70%

The next lines start with results.

Row | IC50 [1] | IC50 (Integrin alpha-V/beta-3) | IC50 (Integrin alpha-V/beta-5) | IC50 (Integrin alpha-5/beta-1 [2]) | IC50 [3] | SMILES | other results
11 | > 50000 nM | 690 nM | 3100 nM | 0.8 nM | 30000 nM | COc1ccnc(NC[C@@H]2C[C@@H](OCC(=O)NC[C@H](NC(=O)C3(C)CCCCC3)C(=O)O)CN2C(=O)OCc2ccccc2)c1 | 
12 |  | 16 nM | 330 nM |  | > 200000 nM | Cc1cc(C)c(S(=O)(=O)N[C@@H](CNC(=O)CO[C@@H]2C[C@@H](CNc3ccccn3)N(C(=O)OCc3ccccc3)C2)C(=O)O)c(C)c1 | remaining at 1 h, 1 µM [4]: 43%
13 | > 50000 nM | 30000 nM | 30000 nM | 3.5 nM | 36000 nM | Cc1cc(C)c(C(=O)N[C@@H](CNC(=O)CO[C@@H]2C[C@@H](CNc3ccccn3)N(C(=O)OCc3ccccc3)C2)C(=O)O)c(C)c1 | Selectivity ratio (Homo sapiens [5]): 10000; Selectivity ratio (Homo sapiens [6]): 10000; Selectivity ratio (Homo sapiens [7]): 10000; Selectivity ratio (Homo sapiens [8]): 10000
14 |  |  |  | 445 nM |  | Cc1cc(C)c(S(=O)(=O)N[C@@H](CNC(=O)CO[C@@H]2C[C@@H](CNc3cc(Cl)ccn3)N(C(=O)OCc3ccccc3)C2)C(=O)O)c(C)c1 | 
15 | 12000 nM | 6.3 nM | 260 nM | 86 nM |  | O=C(CO[C@@H]1C[C@@H](CNc2ccccn2)N(C(=O)OCc2ccccc2)C1)NC[C@H](NS(=O)(=O)c1ccccc1)C(=O)O | 
16 |  | 140 nM |  | 155 nM |  | O=C(CO[C@@H]1C[C@@H](CNc2ccccn2)N(C(=O)OCc2ccccc2)C1)NC[C@H](NC(=O)c1ccccc1)C(=O)O | 
17 |  | 21 nM |  | 231 nM |  | Cc1cc(C)c(S(=O)(=O)N[C@@H](CNC(=O)CO[C@@H]2C[C@@H](CNc3cccc(C)n3)N(C(=O)OCc3ccccc3)C2)C(=O)O)c(C)c1 | 
18 |  | 38 nM |  | 25 nM |  | Cc1cc(C)c(S(=O)(=O)N[C@@H](CNC(=O)CO[C@@H]2C[C@@H](CNc3ccccn3)N(C(=O)CCc3ccccc3)C2)C(=O)O)c(C)c1 | 
19 | 50000 nM | 3400 nM | 2700 nM | 0.54 nM | 20000 nM | COc1ccnc(NC[C@@H]2C[C@@H](OCC(=O)NC[C@H](NC(=O)c3c(C)cc(C)cc3C)C(=O)O)CN2C(=O)OCc2ccccc2)c1 | 
20 | > 50000 nM | 880 nM | 550 nM | 1.7 nM |  | CC1(C(=O)N[C@@H](CNC(=O)CO[C@@H]2C[C@@H](CNc3ccccn3)N(C(=O)OCc3ccccc3)C2)C(=O)O)CCCCC1 | 

From ChEMBL document CHEMBL1148701, “Design and synthesis of a new class of selective integrin alpha5beta1 antagonists” (J Med Chem, 2007)
